By ED50 is commonly meant the midpoint of the dose-response relation. The low end stands for an effect at a small dose, the high end for a need for a large dose. As a reminder, the IC50 is the concentration that gives 50% inhibition.

From ChEMBL document CHEMBL1122764, “Synthesis and antidepressant activity of 4-aryltetrahydrothieno[2,3-c]pyridine derivatives” (J Med Chem, 1984) come the findings set out here.

One experiment is filed under the species Mus musculus. Briefly: Anti-tetrabenazine (TBZ) activity, ability to prevent TBZ-induced ptosis in mice. It is filed as functional. Put shortly:
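Mice; compound given by an unstated route some hours before tetrabenazine (the time is truncated). Five animals per dose, with at least three to five doses. Ptosis scored 75-120 min after tetrabenazine injection on the Rubin scale (eyes closed = 100).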

The species named for experiment [1] is Rattus norvegicus. Briefly: cells. Type of experiment: functional, organism-based, Synaptosomes. Conditions: Brain, 3 h.
Experiment [2] is filed under the species Rattus norvegicus. Kind of experiment: In vitro inhibition of norepinephrine uptake in rat brain synaptosomes using [3H]NE. It is filed as functional, organism-based.

Structures are written as SMILES.

Take `Cc1ccc(C2CN(C)Cc3sc(Cl)cc32)cc1.Cl` (configuration not stated): in the experiment listed under Mus musculus, the ED50 is 5.9 mg/kg. For the same molecule, the half-inhibitory concentration (IC50) in the experiment filed under Rattus norvegicus [1] is > 10000 nM; in the experiment filed under Rattus norvegicus [2], 900 nM.

For the molecule `CN1Cc2sccc2C(c2ccc(Cl)cc2Cl)C1.Cl` (configuration not stated), the ED50 in the experiment filed under Mus musculus is > 40 mg/kg. Besides, the IC50 in the experiment filed under Rattus norvegicus [1] is 3000 nM; in the experiment listed under Rattus norvegicus [2], > 10000 nM.

In turn, `CN1Cc2sc(Br)cc2C(c2ccc(Br)cc2)C1` (configuration not stated) showed an ED50 in the experiment listed under Mus musculus of 0.8 mg/kg. The figures for the IC50 in the experiment filed under Rattus norvegicus [1] and in the experiment listed under Rattus norvegicus [2] were 4100 nM and 1600 nM, respectively.

As for `CN1Cc2c(N)cccc2C(c2ccccc2)C1` (configuration not stated) [NOMIFENSINE], in the experiment listed under Mus musculus, the ED50 came out at 1.7 mg/kg.

Regarding `Cl.Clc1cc2c(s1)CNCC2c1ccc(Br)cc1` (configuration not stated), in the experiment filed under Mus musculus, the ED50 was > 40 mg/kg. Moreover, the IC50 in the experiment filed under Rattus norvegicus [1] is > 10000 nM; in the experiment listed under Rattus norvegicus [2], 3600 nM.

The molecule `Cc1cc2c(s1)CN(C)CC2c1ccc(O)cc1.Cl` (configuration not stated) returned an ED50 in the experiment listed under Mus musculus of 10 mg/kg. Further, the figures for the IC50 in the experiment filed under Rattus norvegicus [1] and in the experiment listed under Rattus norvegicus [2] were 460 nM and 250 nM, respectively.

`CN1Cc2sc(C(C)(C)C)cc2C(c2ccc(Br)cc2)C1.Cl` (configuration not stated) came in with an ED50 in the experiment filed under Mus musculus of 7 mg/kg. Further, the IC50 in the experiment listed under Rattus norvegicus [1] amounted to 5700 nM; in the experiment listed under Rattus norvegicus [2], 1740 nM.

In turn, `Cc1cc2c(s1)CN(C)CC2c1ccc(Br)cc1.Cl` (configuration not stated) yielded an ED50 in the experiment filed under Mus musculus of 2.6 mg/kg. Moreover, the IC50 came to 540 nM in the experiment listed under Rattus norvegicus [1] and 500 nM in the experiment filed under Rattus norvegicus [2].

For the molecule `CN1Cc2sc(Br)cc2C(c2ccccc2)C1.Cl` (configuration not stated), it took a dose of 6 mg/kg to reach the 50% effect level in the experiment filed under Mus musculus (ED50). For the same molecule, the IC50 in the experiment filed under Rattus norvegicus [1] is > 10000 nM; in the experiment listed under Rattus norvegicus [2], 2300 nM.

In the case of `CN1Cc2sc([N+](=O)[O-])cc2C(c2ccc(Cl)cc2)C1` (configuration not stated), the ED50 in the experiment filed under Mus musculus was > 40 mg/kg. The IC50 was found to be 3350 nM in the experiment filed under Rattus norvegicus [1] and 800 nM in the experiment filed under Rattus norvegicus [2].

Consider `Cc1cc2c(s1)CN(C)CC2c1ccc(C(F)(F)F)cc1.Cl` (configuration not stated), for which the ED50 in the experiment filed under Mus musculus was > 40 mg/kg. Besides, the figures for the IC50 in the experiment listed under Rattus norvegicus [1] and in the experiment listed under Rattus norvegicus [2] were 2050 nM and 7800 nM, respectively.

In turn, `COCc1cc2c(s1)CN(C)CC2c1ccc(Br)cc1` (configuration not stated) showed an ED50 in the experiment filed under Mus musculus of 1.7 mg/kg. For the same molecule, the 50% inhibitory concentration (IC50) in the experiment listed under Rattus norvegicus [1] worked out at 200 nM; in the experiment listed under Rattus norvegicus [2], 370 nM.

In the experiment listed under Mus musculus, `Cc1ccc(C2CN(C)Cc3sc(Br)cc32)cc1.Cl` (configuration not stated) registered an ED50 of 7.4 mg/kg. The IC50 in the experiment filed under Rattus norvegicus [1] was 9000 nM; in the experiment filed under Rattus norvegicus [2], 640 nM.

In the experiment filed under Mus musculus, `CC(=O)Nc1cc2c(s1)CN(C)CC2c1ccc(Cl)cc1.Cl` (configuration not stated) had an ED50 of 35 mg/kg. Besides, the IC50 in the experiment listed under Rattus norvegicus [1] came out at 600 nM; in the experiment filed under Rattus norvegicus [2], 570 nM.

Molecule `Cc1cc2c(s1)CN(C)CC2c1ccccc1.Cl` (configuration not stated) showed an ED50 in the experiment filed under Mus musculus of 8.4 mg/kg. Further, the IC50 in the experiment listed under Rattus norvegicus [1] was 8000 nM; in the experiment filed under Rattus norvegicus [2] it was 560 nM.

With `Cc1cc2c(s1)CN(C)CC2c1c(Cl)cccc1Cl.Cl` (configuration not stated), in the experiment filed under Mus musculus, the ED50 was > 40 mg/kg. Besides, the IC50 in the experiment filed under Rattus norvegicus [1] and in the experiment listed under Rattus norvegicus [2] was > 10000 nM each time.

In the case of `Oc1cccc(C2CNCc3sc(Cl)cc32)c1` (configuration not stated), the ED50 in the experiment filed under Mus musculus was > 40 mg/kg. Moreover, the results for the IC50 in the experiment listed under Rattus norvegicus [1] and in the experiment listed under Rattus norvegicus [2] were > 10000 nM and 3200 nM, respectively.

Consider `CN(C)CCCN1c2ccccc2CCc2ccccc21` [IMIPRAMINE], for which the ED50 in the experiment listed under Mus musculus is 2.3 mg/kg. Also, the IC50 in the experiment listed under Rattus norvegicus [1] was 230 nM; in the experiment listed under Rattus norvegicus [2], 5000 nM.

Consider `COc1ccc(C2CN(C)Cc3sc(C)cc32)cc1.Cl` (configuration not stated), for which, in the experiment filed under Mus musculus, the ED50 came to 7.1 mg/kg. The values for the IC50 in the experiment listed under Rattus norvegicus [1] and in the experiment listed under Rattus norvegicus [2] were 500 nM and 400 nM, respectively.

On to `Cc1cc2c(s1)CN(C)CC2c1cccc(C(F)(F)F)c1.Cl` (configuration not stated), for which the ED50 in the experiment filed under Mus musculus is > 40 mg/kg. Besides, the values for the IC50 in the experiment filed under Rattus norvegicus [1] and in the experiment listed under Rattus norvegicus [2] were > 10000 nM and 3400 nM, respectively.

As to `CN1Cc2sc([N+](=O)[O-])cc2C(c2ccc(Br)cc2)C1.Cl` (configuration not stated), the ED50 in the experiment listed under Mus musculus was found to be 3.6 mg/kg. For the same molecule, the IC50 in the experiment listed under Rattus norvegicus [1] turned out to be 2450 nM; in the experiment listed under Rattus norvegicus [2], 450 nM.

Consider `Cl.c1ccc(C2CNCc3sccc32)cc1` (configuration not stated), for which the ED50 in the experiment filed under Mus musculus was > 40 mg/kg. For the same molecule, the IC50 in the experiment filed under Rattus norvegicus [1] is > 10000 nM; in the experiment listed under Rattus norvegicus [2], 3000 nM.

Turning to `CN1Cc2sc(Cl)cc2C(c2ccccc2)C1.Cl` (configuration not stated), the ED50 in the experiment listed under Mus musculus was > 40 mg/kg. The IC50 is > 10000 nM in the experiment filed under Rattus norvegicus [1] and 1400 nM in the experiment filed under Rattus norvegicus [2].

Regarding `Cc1sc2c(c1Br)C(c1ccc(Br)cc1)CN(C)C2.Cl` (configuration not stated), the ED50 in the experiment filed under Mus musculus is > 40 mg/kg. Further, the figures for the IC50 in the experiment listed under Rattus norvegicus [1] and in the experiment listed under Rattus norvegicus [2] were > 10000 nM and 7800 nM, respectively.

Consider `Cc1cc2c(s1)CN(C)CC2c1ccc(Cl)cc1.Cl` (configuration not stated), for which the ED50 in the experiment listed under Mus musculus was > 40 mg/kg. The figures for the IC50 in the experiment filed under Rattus norvegicus [1] and in the experiment filed under Rattus norvegicus [2] were 3550 nM and 190 nM, respectively.

With `Cc1cc2c(s1)CNCC2c1ccc(Br)cc1.Cl` (configuration not stated), the ED50 in the experiment filed under Mus musculus was > 40 mg/kg. Besides, the IC50 turned out to be 1800 nM in the experiment filed under Rattus norvegicus [1] and 760 nM in the experiment filed under Rattus norvegicus [2].

In turn, `Cc1cc2c(s1)CN(C)CC2(C)c1ccc(Br)cc1` (configuration not stated) registered an ED50 in the experiment listed under Mus musculus of 40 mg/kg. Also, the IC50 came to 3100 nM in the experiment filed under Rattus norvegicus [1] and 3400 nM in the experiment listed under Rattus norvegicus [2].

For `CCCc1cc2c(s1)CN(C)CC2c1ccc(Br)cc1.Cl` (configuration not stated), the ED50 in the experiment filed under Mus musculus came to 40 mg/kg. In addition, the IC50 in the experiment listed under Rattus norvegicus [1] amounted to 860 nM; in the experiment listed under Rattus norvegicus [2], 990 nM.

With `COc1ccc(C2CN(C)Cc3sccc32)cc1OC.Cl` (configuration not stated), the ED50 in the experiment listed under Mus musculus is > 40 mg/kg. Also, the IC50 in the experiment filed under Rattus norvegicus [1] was 300 nM; in the experiment listed under Rattus norvegicus [2], > 10000 nM.

On to `CN1Cc2sc(N)cc2C(c2ccc(Cl)cc2)C1` (configuration not stated), for which the ED50 in the experiment filed under Mus musculus was > 40 mg/kg. In addition, the values for the IC50 in the experiment filed under Rattus norvegicus [1] and in the experiment filed under Rattus norvegicus [2] were 210 nM and 180 nM, respectively.

For `CCc1cc2c(s1)CN(CC)CC2c1ccc(C)cc1.Cl` (configuration not stated), in the experiment filed under Mus musculus, the ED50 was > 40 mg/kg. Also, the IC50 in the experiment listed under Rattus norvegicus [1] is 1800 nM; in the experiment filed under Rattus norvegicus [2] it was 270 nM.

`CN1Cc2sc(N)cc2C(c2ccc(Br)cc2)C1` (configuration not stated) came in with an ED50 in the experiment listed under Mus musculus of 7.4 mg/kg. In addition, the half-maximal inhibitory concentration (IC50) in the experiment filed under Rattus norvegicus [1] stood at 90 nM; in the experiment filed under Rattus norvegicus [2], 130 nM.

Regarding `CCC1(c2ccc(Br)cc2)CN(C)Cc2sc(C)cc21` (configuration not stated), the ED50 in the experiment filed under Mus musculus is > 40 mg/kg. In addition, the IC50 in the experiment filed under Rattus norvegicus [1] and in the experiment filed under Rattus norvegicus [2] was > 10000 nM each time.

As for `CN1Cc2sc(Cl)cc2C(c2ccc(Cl)cc2)C1.Cl` (configuration not stated), the ED50 in the experiment listed under Mus musculus is 2.2 mg/kg. The IC50 in the experiment listed under Rattus norvegicus [1] was determined as 5400 nM; in the experiment listed under Rattus norvegicus [2] it was 1600 nM.

For the molecule `CN1Cc2sc(Cl)cc2C(c2ccc(Br)cc2)C1.Cl` (configuration not stated), the ED50 in the experiment filed under Mus musculus amounted to 6.5 mg/kg. For the same molecule, the concentration for half-maximal inhibition (IC50) in the experiment filed under Rattus norvegicus [1] was 3500 nM; in the experiment filed under Rattus norvegicus [2], 1000 nM.

`Cc1ccc(C2CN(C)Cc3sc(CO)cc32)cc1.Cl` (configuration not stated): in the experiment listed under Mus musculus, the 50% effect level (ED50) was put at a dose of 0.7 mg/kg. The figures for the IC50 in the experiment listed under Rattus norvegicus [1] and in the experiment listed under Rattus norvegicus [2] were 1200 nM and 50 nM, respectively.

Consider `CCCc1cc2c(s1)CN(C)CC2c1ccc(F)cc1.Cl` (configuration not stated), for which the ED50 in the experiment listed under Mus musculus turned out to be 13 mg/kg. In addition, the IC50 amounted to 780 nM in the experiment filed under Rattus norvegicus [1] and 1100 nM in the experiment listed under Rattus norvegicus [2].

Regarding `CCCCN1Cc2sccc2C(c2ccc(Cl)cc2)C1.Cl` (configuration not stated), the ED50 in the experiment listed under Mus musculus was > 40 mg/kg. Also, the IC50 in the experiment filed under Rattus norvegicus [1] and in the experiment listed under Rattus norvegicus [2] was > 10000 nM in each case.
